In ChEMBL document CHEMBL2062398, “De novo peptide design with C3a receptor agonist and antagonist activities: theoretical predictions and experimental validation” (J Med Chem, 2012):
pEC50, pIC50: −log10 of the molar value. Calls of active or inactive are those of the source. The calls are words filed in the database; no cut-off is given here.

What was measured:
[1] = target: T1, C3a anaphylatoxin chemotactic receptor (Homo sapiens) (UniProt Q16581); assay: Agonist activity at human C3a receptor expressed in RBL-2H3 cells assessed as beta-hexosaminidase activity in cell supernatant by degranulation assay relative to recombinant human C3a; type: functional, cell-based
T1 sequence (whole entry): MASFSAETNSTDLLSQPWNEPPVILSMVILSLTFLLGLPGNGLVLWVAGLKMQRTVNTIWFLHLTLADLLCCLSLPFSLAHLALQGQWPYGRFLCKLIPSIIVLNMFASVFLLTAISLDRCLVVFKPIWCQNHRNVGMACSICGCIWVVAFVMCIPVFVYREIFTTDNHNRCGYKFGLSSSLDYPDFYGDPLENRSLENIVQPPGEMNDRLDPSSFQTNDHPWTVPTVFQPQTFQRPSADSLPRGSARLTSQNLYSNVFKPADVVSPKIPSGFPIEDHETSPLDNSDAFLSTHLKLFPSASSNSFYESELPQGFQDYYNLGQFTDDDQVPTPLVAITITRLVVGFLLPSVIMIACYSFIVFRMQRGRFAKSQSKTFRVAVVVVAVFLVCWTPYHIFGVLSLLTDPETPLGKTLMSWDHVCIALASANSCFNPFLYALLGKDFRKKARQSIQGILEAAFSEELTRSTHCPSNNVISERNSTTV
Outline: (§1)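 Transfected RBL-2H3 cells kept in DMEM, 10% FCS, 400 mg/liter G-418, 37°C, 5% CO2. Degranulation read as β-hexosaminidase activity in supernatant. Secretion expressed as percent of maximal response to 200 nM recombinant human C3a or 10 nM FLPLAR. EC50, calculated maximum and SEM from iterative curve fitting.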

[2] = target: T1, C3a anaphylatoxin chemotactic receptor (Homo sapiens); assay: Agonist activity at human C3a receptor expressed in RBL-2H3 cells assessed as beta-hexosaminidase activity in cell supernatant by degranulation assay relative to FLPLAR; type: functional, cell-based; outline: as §1
[3] = target: T2, C5a anaphylatoxin chemotactic receptor 1 (Homo sapiens) (UniProt P21730); assay: Agonist activity at human C5a receptor expressed in RBL-2H3 cells assessed as beta-hexosaminidase activity in cell supernatant up to 1 uM by degranulation assay; type: functional, cell-based
T2 sequence (whole entry): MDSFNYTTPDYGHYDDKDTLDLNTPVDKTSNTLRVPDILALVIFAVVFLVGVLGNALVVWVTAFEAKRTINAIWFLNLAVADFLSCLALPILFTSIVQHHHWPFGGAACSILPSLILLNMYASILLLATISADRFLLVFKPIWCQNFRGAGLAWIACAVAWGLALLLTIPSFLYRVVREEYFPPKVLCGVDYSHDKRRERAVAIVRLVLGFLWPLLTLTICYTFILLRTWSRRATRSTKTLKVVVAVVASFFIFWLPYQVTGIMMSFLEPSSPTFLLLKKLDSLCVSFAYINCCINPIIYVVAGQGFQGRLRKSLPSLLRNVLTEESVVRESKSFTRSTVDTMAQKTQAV
Outline: (§2)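 Human C5aR-transfected RBL-2H3 cells were tested with peptides up to 1 μM. In the agonist mode, β-hexosaminidase secretion was taken relative to 200 nM human C5a. In the antagonist mode, cells were pretreated with peptide for 10 min before C5a was added.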

[4] = target: T1, C3a anaphylatoxin chemotactic receptor (Homo sapiens); assay: Antagonist activity at human C3a receptor expressed in RBL-2H3 cells assessed as inhibition of human recombinant C3a -induced beta-hexosaminidase activity in cell supernatant measuring minimum receptor activity compound preincubated for 10 mins by degranulation assay; type: functional, cell-based; set-up: scale not given: the % may be the effect or the level left
Outline: (§3)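 RBL-2H3 cells expressing human C3aR (DMEM, 10% FCS, G-418, 37°C) were pretreated with peptide for 10 min before 200 nM recombinant human C3a or 10 nM FLPLAR was added. β-Hexosaminidase release in supernatant was measured as percent of the agonist-alone response. IC50, calculated minimum and SEM came from iterative curve fitting.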

[5] = target: T2, C5a anaphylatoxin chemotactic receptor 1 (Homo sapiens); assay: Antagonist activity at human C5a receptor expressed in RBL-2H3 cells assessed as beta-hexosaminidase activity in cell supernatant up to 1 uM compound preincubated for 10 mins by degranulation assay; type: functional, cell-based; outline: as §2
[6] = target: T1, C3a anaphylatoxin chemotactic receptor (Homo sapiens); assay: Antagonist activity at human C3a receptor expressed in RBL-2H3 cells assessed as inhibition of FLPLAR-induced beta-hexosaminidase activity in cell supernatant measuring minimum receptor activity compound preincubated for 10 mins by degranulation assay; type: functional, cell-based; set-up: scale not given: the % may be the effect or the level left; outline: as §3
[7] = target: T3, C3a anaphylatoxin chemotactic receptor (Homo sapiens, UniProt Q16581); assay: Agonist activity at human C3a receptor expressed in RBL-2H3 cells assessed as beta-hexosaminidase activity in cell supernatant by degranulation assay; type: functional, cell-based
T3 sequence (Q16581 whole entry): T1 sequence (whole entry)
Outline: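 Degranulation read as β-hexosaminidase activity in supernatant. Secretion expressed as percent of maximal response to 200 nM recombinant human C3a or 10 nM FLPLAR. EC50, calculated maximum and SEM from iterative curve fitting.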

[8] = target: T3, C3a anaphylatoxin chemotactic receptor; assay: Antagonist activity at human C3a receptor expressed in RBL-2H3 cells assessed as beta-hexosaminidase activity in cell supernatant compound preincubated for 10 mins by degranulation assay; type: functional, cell-based
[9] = target: T1, C3a anaphylatoxin chemotactic receptor (Homo sapiens); assay: Agonist activity at C3a receptor in dbcAMP differentiated human U937 cells assessed as increase in intracellular calcium using […] staining by microplate reader relative to FLPLAR; type: functional, cell-based; settings: U-937
Outline: (§4)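 U937 cells grown in RPMI-1640 with 10% FCS at 37°C, 5% CO2, differentiated 48 h in 1 mM dibutyryl cAMP. Intracellular calcium rise read with Fluo-4 dye on a plate reader.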

[10] = target: T3, C3a anaphylatoxin chemotactic receptor; assay: Agonist activity at C3a receptor in dbcAMP differentiated human U937 cells assessed as increase in intracellular calcium using […] staining by microplate reader; type: functional, cell-based, U-937; outline: as §4

Substance | Emax [1] [%] | Emax [2] [%] | Activity [3] | Activity [4] [%] | Activity [5] | Activity [6] [%] | pEC50 [7] | pIC50 [8] | Emax [9] [%] | pEC50 [10]
Ac-WWTRRYRASKLGLAR-OH [listing 1 of 2 here] | 29 | 29 | inactive | 42 | inactive | 42 | – | – | – | –
Ac-WWGKKYRASKLGLAR-OH | – | 38 | inactive | 52 | inactive | – | – | – | – | –
Ac-WWTRRWRTEKLGLAR-OH [listing 1 of 2 here] | – | – | – | – | – | – | 6.15 | 8.11 | – | –
Ac-WWDRRWRASKLGLAR-OH | 14 | 14 | inactive | 24 | inactive | 48 | – | – | – | –
Ac-WWTRRWRTDKLGLAR-OH [listing 1 of 2 here] | 43 | 43 | inactive | 60 | inactive | 60 | – | – | – | –
Ac-WWSRRWRASKLGLAR-OH | 13 | 13 | inactive | 40 | inactive | 40 | 6.83 | 7.20 | – | –
Ac-WWTRRWRADKLGLAR-OH | 79 | 79 | inactive | 68 | inactive | 68 | 7.18 | 8.34 | 74 | 6.31
H-WWTRRWRASKLGLAR-OH | – | 37 | inactive | – | inactive | 63 | – | – | – | –
Ac-WWTRRWRGDKLGLAR-OH | 72 | 72 | inactive | 70 | inactive | 70 | 7.60 | 8.04 | 81 | 6.10
Ac-WWTRRWRASKLGLAR-OH | 35 | 35 | inactive | 47 | inactive | 47 | 6.71 | 7.30 | – | –
Ac-WWTRRWRTDKLGLAR-OH [listing 2 of 2 here] | – | – | – | – | – | – | 6.47 | 8.30 | – | –
Ac-WWTRRYRASKLGLAR-OH [listing 2 of 2 here] | – | – | – | – | – | – | 6.00 | 7.63 | – | –
Ac-WWRNRWRENRLGLAR-OH | 62 | – | inactive | 62.5 | inactive | 62.5 | – | – | – | –
Ac-WWERRWRASKLGLAR-OH | 22 | 22 | inactive | 35 | inactive | 61 | – | – | – | –
Ac-WWTRRWRTEKLGLAR-OH [listing 2 of 2 here] | 45 | 45 | inactive | 60 | inactive | 60 | – | – | – | –
